Measurements from ChEMBL document CHEMBL4229410, “Facile construction of fused benzimidazole-isoquinolinones that induce cell-cycle arrest and apoptosis in colorectal cancer cells” (Bioorg Med Chem, 2018).
The source made the active and inactive calls. The rule behind the calls is not given here.

Tests used:
[1] = molecular target: ALK tyrosine kinase receptor (Homo sapiens, UniProt Q9UM73); assay: Binding affinity to human ALK (I1088 to E1409 residues) expressed in mammalian expression system by KINOMEscan assay
[2] = molecular target: Serine/threonine-protein kinase B-raf (Homo sapiens, UniProt P15056); assay: Binding affinity to human BRAF (S429 to E741 residues) expressed in mammalian expression system by KINOMEscan assay
[3] = molecular target: Serine/threonine-protein kinase RIO2 (Homo sapiens, UniProt Q9BVS4); assay: Inhibition of human RIOK2 (M1 to D313 residues) expressed in mammalian expression system assessed as residual activity at 5 uM by KINOMEscan assay relative to control
[4] = molecular target: MAP/microtubule affinity-regulating kinase 3 (Homo sapiens, UniProt P27448); assay: Inhibition of full length human MARK3 (M1 to L729 residues) expressed in bacterial expression system assessed as residual activity at 5 uM by KINOMEscan assay relative to control
[5] = molecular target: High affinity nerve growth factor receptor (Homo sapiens, UniProt P04629); assay: Inhibition of human TRKA (G475 to G790 residues) expressed in mammalian expression system assessed as residual activity at 5 uM by KINOMEscan assay relative to control
SW-620 [6] = assay: Cell cycle arrest in human SW620 cells assessed as accumulation at G2-phase at 75 uM after 48 hrs by propidium iodide staining based flow cytometry (reference value: 14.08%); format: functional
HT-29 [7] = assay: Induction of apoptosis in human HT-29 cells assessed as live cells at 75 uM after 48 hrs by Annexin-V-FITC/propidium iodide staining based flow cytometry (reference value: 93.2%); format: functional
SW-620 [8] = assay: Cell cycle arrest in human SW620 cells assessed as accumulation at S-phase at 75 uM after 48 hrs by propidium iodide staining based flow cytometry (reference value: 43.72%); format: functional
Homo sapiens = organism: Homo sapiens; assay: Inhibition of PI3K in human SW620 cells assessed as reduction in AKT phosphorylation at T308 residue up to 75 uM after 48 hrs by Western blot analysis; format: cell-based
[9] = molecular target: Protein kinase C epsilon type (Homo sapiens) (UniProt Q02156); assay: Inhibition of human PRKCE (A378 to P737 residues) expressed in mammalian expression system assessed as residual activity at 5 uM by KINOMEscan assay relative to control
HT-29 [10] = assay: Induction of apoptosis in human HT-29 cells assessed as early apoptotic cells at 75 uM after 48 hrs by Annexin-V-FITC/propidium iodide staining based flow cytometry (reference value: 1%); format: functional
Activin receptor type-1B = Activin receptor type-1B (Homo sapiens, UniProt P36896); assay: Binding affinity to human ACVR1B (S187 to I505 residues) expressed in bacterial expression system by KINOMEscan assay
[11] = molecular target: Testis-specific serine/threonine-protein kinase 1 (Homo sapiens, UniProt Q9BXA7); assay: Binding affinity to full length human TSSK1B (M1 to Q367 residues) expressed in bacterial expression system by KINOMEscan assay
[12] = molecular target: Insulin-like growth factor 1 receptor (Homo sapiens, UniProt P08069); assay: Inhibition of human IGF1R (L972 to D1294 residues) expressed in bacterial expression system assessed as residual activity at 5 uM by KINOMEscan assay relative to control
SW-620 [13] = assay: Upregulation of p21 expression in human SW620 cells after 48 hrs by Western blot analysis; format: functional, cell-based
[14] = molecular target: Fibroblast growth factor receptor 3 (Homo sapiens, UniProt P22607); assay: Binding affinity to partial length human FGFR3 (R442 to S771 residues) expressed in bacterial expression system by KINOMEscan assay
SW-620 [15] = assay: Down regulation of cyclin-B1 expression in human SW620 cells after 48 hrs by Western blot analysis; format: functional, cell-based
In short: (§1)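 HT29 or SW620 cells were treated at 0, 25, 50 and 75 μM for 48 h and lysed in RIPA with protease and phosphatase inhibitors. Protein was quantified by BCA. 50 μg lysate was run on 8–15% SDS-PAGE and transferred to PVDF. Blocking was 5% BSA/TBST for 2 h; primary antibodies were applied overnight at 4 °C, then HRP secondary 1 h at room temperature.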

[16] = molecular target: Tyrosine-protein kinase JAK2 (Homo sapiens, UniProt O60674); assay: Binding affinity to human JAK2 JH1 catalytic domain (A829 to G1132 residues) expressed in mammalian expression system by KINOMEscan assay
[17] = molecular target: Cyclin-dependent kinase 9 (Homo sapiens, UniProt P50750); assay: Binding affinity to full length human CDK9 (M1 to F372 residues) expressed in bacterial expression system by KINOMEscan assay
SW-620 [18] = assay: Induction of apoptosis in human SW620 cells assessed as live cells at 50 uM after 48 hrs by Annexin-V-FITC/propidium iodide staining based flow cytometry (reference value: 97.5%); format: functional
[19] = molecular target: Phosphatidylinositol 4-phosphate 3-kinase C2 domain-containing subunit beta (Homo sapiens, UniProt O00750); assay: Binding affinity to human PIK3C2B (M1 to L1634 residues) expressed in mammalian expression system by KINOMEscan assay
[20] = molecular target: RAC-alpha serine/threonine-protein kinase (Homo sapiens, UniProt P31749); assay: Binding affinity to human AKT1 expressed in bacterial expression system by KINOMEscan assay
[21] = molecular target: Mitogen-activated protein kinase kinase kinase 4 (Homo sapiens, UniProt Q9Y6R4); assay: Binding affinity to human MAP3K4 (G1319 to E1608 residues) expressed in bacterial expression system by KINOMEscan assay
[22] = molecular target: Testis-specific serine/threonine-protein kinase 1 (Homo sapiens) (UniProt Q9BXA7); assay: Inhibition of full length human TSSK1B (M1 to Q367 residues) expressed in bacterial expression system assessed as residual activity at 5 uM by KINOMEscan assay relative to control
[23] = molecular target: Cyclin-dependent kinase 16 (Homo sapiens, UniProt Q00536); assay: Binding affinity to human PCTK1 (G160 to A474 residues) expressed in mammalian expression system by KINOMEscan assay
HT-29 [24] = assay: Effect on total 4EBP1 expression in human HT-29 cells up to 75 uM after 48 hrs by Western blot analysis; format: ADME, cell-based; conditions: ht-29, 48 h; in short: as §1
SW-620 [25] = assay: Effect on total AKT expression in human SW620 cells up to 75 uM after 48 hrs by Western blot analysis; format: ADME, cell-based; conditions: sw-620, 48 h; in short: as §1
[26] = molecular target: Tyrosine-protein kinase ABL1 (Homo sapiens, UniProt P00519); assay: Inhibition of human non-phosphorylated ABL1 (S229 to K512 residues) expressed in mammalian expression system assessed as residual activity at 5 uM by KINOMEscan assay relative to control
HT-29 [27] = assay: Antiproliferative activity against human HT-29 cells after 48 hrs by BrdU/DAPI staining based immunofluorescence assay; format: functional, cell-based
In short: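 Cells seeded at 20,000 per well after reaching 80% confluence; exposed 48 h to 0, 25, 50, 75 μM, then 10 μM BrdU for 2 h. Paraformaldehyde fixation, 2 M HCl 30 min, 10% goat serum block, anti-BrdU primary overnight at 4 °C, secondary 120 min at room temperature, DAPI 300 nM. Fluorescence microscopy; percent BrdU-positive nuclei, mean ± SD of three independent experiments.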

Sequence of Cyclin-dependent kinase 9 (P50750 whole entry, the tested form may be a part): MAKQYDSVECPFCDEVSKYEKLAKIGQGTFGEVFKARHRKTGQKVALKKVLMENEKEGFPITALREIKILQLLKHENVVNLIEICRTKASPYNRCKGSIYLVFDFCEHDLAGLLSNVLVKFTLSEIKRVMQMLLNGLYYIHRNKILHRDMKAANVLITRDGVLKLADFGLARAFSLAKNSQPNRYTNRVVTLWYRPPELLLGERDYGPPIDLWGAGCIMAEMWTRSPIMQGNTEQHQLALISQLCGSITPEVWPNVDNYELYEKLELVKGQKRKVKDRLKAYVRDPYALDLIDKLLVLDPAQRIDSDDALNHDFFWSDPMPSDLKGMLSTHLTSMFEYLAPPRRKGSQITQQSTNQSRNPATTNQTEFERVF
Sequence of Fibroblast growth factor receptor 3 (P22607 whole entry, the tested form may be a part): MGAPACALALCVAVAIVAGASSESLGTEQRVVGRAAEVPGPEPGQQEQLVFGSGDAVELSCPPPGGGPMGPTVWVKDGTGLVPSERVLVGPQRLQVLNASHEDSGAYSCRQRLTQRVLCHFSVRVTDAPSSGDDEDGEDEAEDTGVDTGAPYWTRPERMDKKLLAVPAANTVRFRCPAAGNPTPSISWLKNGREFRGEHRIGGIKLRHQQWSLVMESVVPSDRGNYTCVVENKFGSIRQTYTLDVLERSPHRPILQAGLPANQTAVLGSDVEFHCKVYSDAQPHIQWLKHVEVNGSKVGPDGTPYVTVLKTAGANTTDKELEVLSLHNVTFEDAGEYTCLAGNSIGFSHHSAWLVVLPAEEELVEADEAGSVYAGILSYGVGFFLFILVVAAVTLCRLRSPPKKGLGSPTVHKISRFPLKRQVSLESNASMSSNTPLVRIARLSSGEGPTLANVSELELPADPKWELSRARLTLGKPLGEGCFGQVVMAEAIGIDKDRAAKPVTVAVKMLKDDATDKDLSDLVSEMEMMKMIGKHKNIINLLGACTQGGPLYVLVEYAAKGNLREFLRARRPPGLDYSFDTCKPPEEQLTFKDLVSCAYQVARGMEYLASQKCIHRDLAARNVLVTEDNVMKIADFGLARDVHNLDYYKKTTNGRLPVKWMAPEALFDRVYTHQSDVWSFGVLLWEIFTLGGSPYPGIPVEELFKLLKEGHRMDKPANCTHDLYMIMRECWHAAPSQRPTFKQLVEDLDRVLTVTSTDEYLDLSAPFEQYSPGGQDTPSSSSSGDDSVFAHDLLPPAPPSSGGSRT
Sequence of Phosphatidylinositol 4-phosphate 3-kinase C2 domain-containing subunit beta (O00750 whole entry, the tested form may be a part): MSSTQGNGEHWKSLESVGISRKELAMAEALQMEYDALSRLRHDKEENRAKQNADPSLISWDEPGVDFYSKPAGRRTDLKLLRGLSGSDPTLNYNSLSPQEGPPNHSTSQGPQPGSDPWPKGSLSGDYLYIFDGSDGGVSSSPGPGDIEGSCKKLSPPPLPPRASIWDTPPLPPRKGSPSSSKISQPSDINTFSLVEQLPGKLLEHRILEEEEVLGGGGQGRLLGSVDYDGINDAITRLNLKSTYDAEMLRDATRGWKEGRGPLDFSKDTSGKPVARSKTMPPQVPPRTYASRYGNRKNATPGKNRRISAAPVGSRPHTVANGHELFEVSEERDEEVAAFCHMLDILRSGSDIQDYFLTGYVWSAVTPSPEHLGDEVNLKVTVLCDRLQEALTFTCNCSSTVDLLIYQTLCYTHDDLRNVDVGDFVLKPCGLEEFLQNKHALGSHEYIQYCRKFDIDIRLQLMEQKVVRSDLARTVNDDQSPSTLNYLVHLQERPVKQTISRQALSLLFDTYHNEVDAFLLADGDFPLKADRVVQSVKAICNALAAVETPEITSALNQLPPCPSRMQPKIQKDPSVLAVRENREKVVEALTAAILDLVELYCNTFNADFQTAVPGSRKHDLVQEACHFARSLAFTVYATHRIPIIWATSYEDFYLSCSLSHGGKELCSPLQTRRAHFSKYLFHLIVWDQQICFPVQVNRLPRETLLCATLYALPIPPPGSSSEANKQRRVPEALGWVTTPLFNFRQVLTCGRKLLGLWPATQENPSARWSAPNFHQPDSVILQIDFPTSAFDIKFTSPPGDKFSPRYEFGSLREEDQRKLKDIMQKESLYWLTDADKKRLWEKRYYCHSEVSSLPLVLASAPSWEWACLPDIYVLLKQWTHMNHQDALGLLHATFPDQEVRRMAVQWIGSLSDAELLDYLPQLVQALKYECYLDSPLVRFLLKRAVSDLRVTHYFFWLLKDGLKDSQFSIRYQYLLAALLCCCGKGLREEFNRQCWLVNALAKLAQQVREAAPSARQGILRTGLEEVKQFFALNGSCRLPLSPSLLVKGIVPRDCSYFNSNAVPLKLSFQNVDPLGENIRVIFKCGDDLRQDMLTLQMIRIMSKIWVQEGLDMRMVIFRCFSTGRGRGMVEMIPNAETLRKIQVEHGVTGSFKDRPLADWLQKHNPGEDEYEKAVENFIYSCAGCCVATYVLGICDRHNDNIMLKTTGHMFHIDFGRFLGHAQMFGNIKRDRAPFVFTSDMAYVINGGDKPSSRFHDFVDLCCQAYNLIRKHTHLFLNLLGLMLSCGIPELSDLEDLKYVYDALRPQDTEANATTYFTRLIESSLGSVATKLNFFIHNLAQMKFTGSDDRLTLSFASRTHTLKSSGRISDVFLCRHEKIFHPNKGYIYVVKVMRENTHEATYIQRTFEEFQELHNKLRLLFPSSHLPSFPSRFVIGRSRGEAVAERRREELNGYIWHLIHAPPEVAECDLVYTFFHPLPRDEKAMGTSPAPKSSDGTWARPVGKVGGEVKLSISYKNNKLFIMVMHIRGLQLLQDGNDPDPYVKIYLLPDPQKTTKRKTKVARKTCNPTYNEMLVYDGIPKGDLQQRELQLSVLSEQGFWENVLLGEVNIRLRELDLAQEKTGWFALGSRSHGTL
Sequence of RAC-alpha serine/threonine-protein kinase (P31749 whole entry, the tested form may be a part): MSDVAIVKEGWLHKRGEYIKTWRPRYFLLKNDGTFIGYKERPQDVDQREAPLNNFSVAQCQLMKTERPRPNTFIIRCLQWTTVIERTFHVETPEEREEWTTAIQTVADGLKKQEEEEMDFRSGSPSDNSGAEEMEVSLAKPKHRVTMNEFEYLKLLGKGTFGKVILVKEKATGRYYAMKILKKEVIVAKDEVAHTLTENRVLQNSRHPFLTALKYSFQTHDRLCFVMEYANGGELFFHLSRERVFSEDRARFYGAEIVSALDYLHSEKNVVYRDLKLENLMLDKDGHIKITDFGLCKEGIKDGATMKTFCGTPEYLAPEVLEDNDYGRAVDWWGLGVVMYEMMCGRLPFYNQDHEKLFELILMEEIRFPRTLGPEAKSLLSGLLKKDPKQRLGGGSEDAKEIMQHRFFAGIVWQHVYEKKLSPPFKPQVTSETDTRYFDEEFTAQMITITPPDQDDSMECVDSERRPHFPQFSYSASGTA
Sequence of Cyclin-dependent kinase 16 (Q00536 whole entry, the tested form may be a part): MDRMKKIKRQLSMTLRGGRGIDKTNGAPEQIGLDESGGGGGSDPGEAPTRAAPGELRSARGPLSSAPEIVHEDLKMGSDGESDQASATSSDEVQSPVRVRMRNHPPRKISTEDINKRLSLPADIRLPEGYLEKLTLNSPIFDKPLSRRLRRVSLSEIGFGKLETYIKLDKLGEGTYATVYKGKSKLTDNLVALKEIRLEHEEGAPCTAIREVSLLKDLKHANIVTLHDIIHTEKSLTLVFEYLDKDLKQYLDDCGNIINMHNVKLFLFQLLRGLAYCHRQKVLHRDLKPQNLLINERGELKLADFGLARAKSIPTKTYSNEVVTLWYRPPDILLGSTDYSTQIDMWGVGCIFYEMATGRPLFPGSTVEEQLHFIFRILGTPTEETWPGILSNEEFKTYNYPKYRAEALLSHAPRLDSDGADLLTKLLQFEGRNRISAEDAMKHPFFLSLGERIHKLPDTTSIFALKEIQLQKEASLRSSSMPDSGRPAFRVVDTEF
Sequence of MAP/microtubule affinity-regulating kinase 3 (P27448 whole entry, looked up, the tested form may be a part): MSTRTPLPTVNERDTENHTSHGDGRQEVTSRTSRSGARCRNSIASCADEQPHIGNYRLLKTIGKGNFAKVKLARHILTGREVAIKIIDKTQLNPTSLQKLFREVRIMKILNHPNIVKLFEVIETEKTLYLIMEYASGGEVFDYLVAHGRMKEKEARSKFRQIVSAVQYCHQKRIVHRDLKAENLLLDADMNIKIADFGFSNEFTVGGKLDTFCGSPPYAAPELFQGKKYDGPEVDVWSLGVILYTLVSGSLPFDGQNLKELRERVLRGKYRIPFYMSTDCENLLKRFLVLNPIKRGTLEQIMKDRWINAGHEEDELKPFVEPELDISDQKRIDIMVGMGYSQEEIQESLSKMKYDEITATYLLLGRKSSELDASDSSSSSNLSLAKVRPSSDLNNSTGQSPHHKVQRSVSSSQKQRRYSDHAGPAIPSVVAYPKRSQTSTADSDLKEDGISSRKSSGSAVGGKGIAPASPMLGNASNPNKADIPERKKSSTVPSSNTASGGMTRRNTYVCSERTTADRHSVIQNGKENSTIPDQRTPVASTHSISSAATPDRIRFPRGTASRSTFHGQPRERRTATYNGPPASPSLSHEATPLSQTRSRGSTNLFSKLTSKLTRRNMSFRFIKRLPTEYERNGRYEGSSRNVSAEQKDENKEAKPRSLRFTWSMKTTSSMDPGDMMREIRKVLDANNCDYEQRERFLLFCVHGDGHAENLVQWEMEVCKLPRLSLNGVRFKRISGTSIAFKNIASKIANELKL
Sequence of Activin receptor type-1B (P36896 whole entry, the tested form may be a part): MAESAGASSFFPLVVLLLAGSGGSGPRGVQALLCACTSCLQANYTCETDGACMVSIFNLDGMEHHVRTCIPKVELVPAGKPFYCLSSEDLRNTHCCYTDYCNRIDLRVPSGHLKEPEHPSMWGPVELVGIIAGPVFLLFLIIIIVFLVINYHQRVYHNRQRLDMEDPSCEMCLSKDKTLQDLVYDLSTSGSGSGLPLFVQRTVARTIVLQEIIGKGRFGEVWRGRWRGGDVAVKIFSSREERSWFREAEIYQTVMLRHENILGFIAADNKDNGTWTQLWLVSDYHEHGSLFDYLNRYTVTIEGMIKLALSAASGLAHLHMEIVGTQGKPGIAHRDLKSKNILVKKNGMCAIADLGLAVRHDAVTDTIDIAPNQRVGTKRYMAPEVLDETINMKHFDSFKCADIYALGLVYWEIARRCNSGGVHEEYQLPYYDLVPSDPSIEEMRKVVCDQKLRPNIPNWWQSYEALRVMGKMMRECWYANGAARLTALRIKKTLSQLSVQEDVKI

Compound `CC(C)CN(C(=O)c1cccnc1)c1c2ccccc2c(=O)n2c1[nH]c1ccccc12` has a Kd [1] of at least 5 µM, a Kd [2] of at least 5 µM and an Activity [3] of 87%. It also gave an Activity [4] of 94%, an Activity [5] of 84% and an Activity (SW-620 [6]) of 29.26%. The Activity (HT-29 [7]) was 49.8%, the Activity (SW-620 [8]) was 38.82% and the inhibition (Homo sapiens) was “Active”. It also gave an Activity [9] of 100%, an Activity (HT-29 [10]) of 0.3% and a Kd (Activin receptor type-1B) of at least 5 µM. For the same compound, the Kd [11] was at least 5 µM, the Activity [12] was 100% and the Activity (SW-620 [13]) was “Dose-dependent effect”. For the same compound, the Kd [14] was at least 5 µM, the Activity (SW-620 [15]) was “Dose-dependent effect” and the Kd [16] was at least 5 µM. It also gave a Kd [17] of at least 5 µM, an Activity (SW-620 [18]) of 81.7% and a Kd [19] of at least 5 µM. The Kd [20] was at least 5 µM, the Kd [21] was at least 5 µM and the Activity [22] was 92%. For the same compound, the Kd [23] was at least 5 µM, the Activity (HT-29 [24]) was “Non-Toxic” and the Activity (SW-620 [25]) was “Non-Toxic”. For the same compound, the Activity [26] was 65% and the Activity (HT-29 [27]) was “Dose-dependent effect”.
